Assay: Critical gelation concentration by vial inversion after addition of PBS
Type: physicochemical
In short: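 Self-assembling collagen-binding peptide amphiphile filaments were dissolved in water. They were either left unsprayed, sprayed with an atomizer, or emitted from a jet nebulizer as a respirable aerosol. PBS was then added to give 1× PBS, and gelation was judged by vial inversion.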

LRELHLNNN [CBDA]
critical gelation concentration (CGC) (after spraying with an atomizer): 1 mM | critical gelation concentration (CGC) (filaments in water, PBS added to final 1× PBS, not sprayed): ~ 1 mM
